Assay results from ChEMBL document CHEMBL1926651, “Design, synthesis, antiviral and cytostatic evaluation of novel isoxazolidine nucleotide analogues with a 1,2,3-triazole linker” (Eur J Med Chem, 2012).
Calls of active or inactive are those of the source. The calls are words filed in the database; no cut-off is given here.

Assays:
[1] = tested on: Human respirovirus 3; test: Antiviral activity against Parainfluenza-3 virus infected in african green monkey Vero cells assessed as inhibition of viral plaque formation at 250 uM; assay type: functional, organism-based
Outline: (§1)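 Confluent host cell monolayers were inoculated with 100 CCID50 of virus in the presence of test compound at serial dilutions (250, 50, 10, … μM). Viral cytopathicity was scored once it reached completion in untreated virus-infected controls.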

[2] = tested on: Sindbis virus; test: Antiviral activity against Sindbis virus infected in african green monkey Vero cells assessed as inhibition of viral plaque formation at 250 uM; assay type: functional, organism-based; outline: as §1
[3] = tested on: Human betaherpesvirus 5; test: Antiviral activity against Human cytomegalovirus AD169 infected in human HEL cells assessed as inhibition of viral plaque formation at 250 uM; assay type: functional, organism-based
[4] = tested on: CCRF-CEM; test: Cytotoxicity against human CEM cells 3 days by coulter counting; assay type: functional; conditions: 72 h
Outline: (§2)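 Cells were suspended at 300,000–500,000 cells/mL and added 1:1 to compound dilutions. Incubation was at 37 °C, 2 days for L1210 and 3 days for CEM, HeLa and HEL. Cells were counted with a Coulter counter. CC50 is the concentration inhibiting cell proliferation by 50%.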

[5] = tested on: Human alphaherpesvirus 3; test: Antiviral activity against thymidine kinase-positive Varicella Zoster virus Oka infected in human HEL cells assessed as inhibition of viral plaque formation at 250 uM; assay type: functional, cell-based; conditions: strain Oka vaccine
[6] = tested on: Human betaherpesvirus 5; test: Antiviral activity against Human cytomegalovirus Davis infected in human HEL cells assessed as inhibition of viral plaque formation at 250 uM; assay type: functional, organism-based
[7] = tested on: Human immunodeficiency virus 2; test: Antiviral activity against Human immunodeficiency virus 2 infected in human CEM cells assessed as inhibition of virus-induced giant cell formation after 4 days by microscopic analysis; assay type: functional, organism-based; conditions: CCRF-CEM
Outline: (§3)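 CEM cells at about 3 × 10⁵ cells/cm³ were infected with 100 CCID50/mL of HIV-1(IIIB) or HIV-2(ROD), then seeded into wells holding test compound dilutions. After 4 days at 37 °C, virus-induced giant cell formation was scored microscopically.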

[8] = tested on: Vesicular stomatitis virus; test: Antiviral activity against Vesicular stomatitis virus infected in human HEL cells assessed as inhibition of viral plaque formation at 250 uM; assay type: functional, organism-based; outline: as §1
[9] = tested on: Feline coronavirus; test: Antiviral activity against Feline coronavirus infected in CrFK cells assessed as inhibition of viral plaque formation at 250 uM; assay type: functional, organism-based; outline: as §1
[10] = tested on: HeLa; test: Cytotoxicity against human HeLa cells 3 days by coulter counting; assay type: functional; conditions: 72 h; outline: as §2
[11] = tested on: Felid alphaherpesvirus 1; test: Antiviral activity against Felid herpesvirus 1 infected in CrFK cells assessed as inhibition of viral plaque formation at 250 uM; assay type: functional, organism-based; outline: as §1
[12] = tested on: Human alphaherpesvirus 1; test: Antiviral activity against Herpes simplex virus 1 KOS infected in human HEL cells assessed as inhibition of viral plaque formation at 250 uM; assay type: functional, organism-based; outline: as §1
[13] = tested on: Vesicular stomatitis virus; test: Antiviral activity against Vesicular stomatitis virus infected in human Hela cells assessed as inhibition of viral plaque formation at 250 uM; assay type: functional, organism-based
[14] = tested on: Human alphaherpesvirus 1; test: Antiviral activity against thymidine kinase-deficient acv-resistant Herpes simplex virus 1 KOS infected in human HEL cells assessed as inhibition of viral plaque formation at 250 uM; assay type: functional, organism-based
[15] = tested on: Mammalian orthoreovirus 1; test: Antiviral activity against Reovirus-1 infected in african green monkey Vero cells assessed as inhibition of viral plaque formation at 250 uM; assay type: functional, organism-based; outline: as §1
[16] = tested on: Punta Toro virus; test: Antiviral activity against Punta Toro virus infected in african green monkey Vero cells assessed as inhibition of viral plaque formation at 250 uM; assay type: functional, organism-based
[17] = tested on: Human alphaherpesvirus 2; test: Antiviral activity against Herpes simplex virus 2 G infected in human HEL cells assessed as inhibition of viral plaque formation at 250 uM; assay type: functional, organism-based; conditions: strain G
[18] = tested on: Coxsackievirus B4; test: Antiviral activity against Coxsackievirus B4 infected in african green monkey Vero cells assessed as inhibition of viral plaque formation at 250 uM; assay type: functional, organism-based; outline: as §1
[19] = tested on: Respiratory syncytial virus; test: Antiviral activity against Respiratory syncytial virus infected in human HeLa cells assessed as inhibition of viral plaque formation at 250 uM; assay type: functional, organism-based; outline: as §1
[20] = tested on: Coxsackievirus B4; test: Antiviral activity against Coxsackievirus B4 infected in human HeLa cells assessed as inhibition of viral plaque formation at 250 uM; assay type: functional, organism-based; outline: as §1
[21] = tested on: L1210; test: Cytotoxicity against mouse L1210 cells 2 days by coulter counting; assay type: functional; conditions: L1210, 48 h; outline: as §2
[22] = tested on: Human immunodeficiency virus 1; test: Antiviral activity against Human immunodeficiency virus 1 infected in human CEM cells assessed as inhibition of virus-induced giant cell formation after 4 days by microscopic analysis; assay type: functional, organism-based; conditions: CCRF-CEM; outline: as §3
[23] = tested on: HEL; test: Cytotoxicity against human HEL cells 3 days by coulter counting; assay type: functional; conditions: 72 h; outline: as §2
[24] = tested on: Vaccinia virus; test: Antiviral activity against Vaccinia virus infected in human HEL cells assessed as inhibition of viral plaque formation at 250 uM; assay type: functional, organism-based; conditions: Orthopoxvirus vaccinia; outline: as §1
[25] = tested on: Human alphaherpesvirus 3; test: Antiviral activity against thymidine kinase-deficient Varicella Zoster virus 07/1 infected in human HEL cells assessed as inhibition of viral plaque formation at 250 uM; assay type: functional, organism-based

Row | SMILES | Activity [1] | Activity [2] | Activity [3] | CC50 [4] [µM] | Activity [5] | Activity [6] | Activity [7] | Activity [8] | Activity [9] | CC50 [10] [µM] | Activity [11] | Activity [12] | Activity [13] | Activity [14] | Activity [15] | Activity [16] | Activity [17] | Activity [18] | Activity [19] | Activity [20] | further results
1 | CCOP(=O)(OCC)[C@@H]1C[C@@H](n2cc(Cn3cnc4c(N)ncnc43)nn2)ON1C (racemic) | inactive | inactive | inactive | > 250 | inactive | inactive | inactive | inactive | inactive | > 250 | inactive | inactive | inactive | inactive | inactive | inactive | inactive | inactive | inactive | inactive | CC50 [21]: 140 µM; Activity [22]: inactive; CC50 [23]: > 100 µM; Activity [24]: inactive; Activity [25]: inactive
2 | CCOP(=O)(OCC)[C@@H]1C[C@H](n2cc(Cn3ccc(=O)[nH]c3=O)nn2)ON1C (racemic) | inactive | inactive | inactive | > 250 | inactive | inactive | inactive | inactive | inactive | > 250 | inactive | inactive | inactive | inactive | inactive | inactive | inactive | inactive | inactive | inactive | CC50 [21]: 235 µM; Activity [22]: inactive; CC50 [23]: > 100 µM; Activity [24]: inactive; Activity [25]: inactive
3 | CCOP(=O)(OCC)[C@@H]1C[C@H](n2cc(Cn3cc(C)c(=O)[nH]c3=O)nn2)ON1C (racemic) | inactive | inactive | inactive | > 250 | inactive | inactive | inactive | inactive | inactive | > 250 | inactive | inactive | inactive | inactive | inactive | inactive | inactive | inactive | inactive | inactive | CC50 [21]: 280 µM; Activity [22]: inactive; CC50 [23]: > 100 µM; Activity [24]: inactive; Activity [25]: inactive
4 | CCOP(=O)(OCC)[C@@H]1C[C@@H](n2cc(Cn3ccc(=O)[nH]c3=O)nn2)ON1C (relative stereo) | inactive | inactive | inactive | > 250 | inactive | inactive | inactive | inactive | inactive | ≥ 250 | inactive | inactive | inactive | inactive | inactive | inactive | inactive | inactive | inactive | inactive | CC50 [21]: > 250 µM; Activity [22]: inactive; CC50 [23]: > 100 µM; Activity [24]: inactive; Activity [25]: inactive
5 | CCOP(=O)(OCC)[C@@H]1C[C@@H](n2cc(Cn3cc(C)c(=O)[nH]c3=O)nn2)ON1C (relative stereo) | inactive | inactive | inactive | > 250 | inactive | inactive | inactive | inactive | inactive | > 250 | inactive | inactive | inactive | inactive | inactive | inactive | inactive | inactive | inactive | inactive | CC50 [21]: ≥ 250 µM; Activity [22]: inactive; CC50 [23]: > 100 µM; Activity [24]: inactive; Activity [25]: inactive
6 | CCOP(=O)(OCC)[C@@H]1C[C@@H](n2cc(Cn3ccc(NC(C)=O)nc3=O)nn2)ON1C (relative stereo) | inactive | inactive | inactive | > 250 | inactive | inactive | inactive | inactive | inactive | > 250 | inactive | inactive | inactive | inactive | inactive | inactive | inactive | inactive | inactive | inactive | CC50 [21]: ≥ 250 µM; Activity [22]: inactive; CC50 [23]: > 100 µM; Activity [24]: inactive; Activity [25]: inactive
7 | CCOP(=O)(OCC)[C@@H]1C[C@@H](n2cc(C(=O)OC)nn2)ON1C (relative stereo) | inactive | inactive | inactive | > 250 | inactive | inactive | inactive | inactive | inactive | > 250 | inactive | inactive | inactive | inactive | inactive | inactive | inactive | inactive | inactive | inactive | CC50 [21]: 191 µM; Activity [22]: inactive; CC50 [23]: > 100 µM; Activity [24]: inactive; Activity [25]: inactive
8 | CCOP(=O)(OCC)[C@@H]1C[C@H](n2cc(Cn3ccc(NC(C)=O)nc3=O)nn2)ON1C (relative stereo) | inactive | inactive | inactive | > 250 | inactive | inactive | inactive | inactive | inactive | > 250 | inactive | inactive | inactive | inactive | inactive | inactive | inactive | inactive | inactive | inactive | CC50 [21]: > 250 µM; Activity [22]: inactive; CC50 [23]: > 100 µM; Activity [24]: inactive; Activity [25]: inactive
